Measured values collected from several papers.
Protocols differ between the studies behind these lines.
Target: Serine/threonine-protein kinase PAK 5 (PAK5, Homo sapiens, UniProt Q9P286)

Compound	test	conditions	endpoint	result
Cc1cnc(NC2CCOCC2)nc1-n1cnc(C(=O)NC(CN)c2cc(F)cc(Cl)c2)c1 (centres unmarked)	enzyme activity, inhibitor, radiometric	1 µM	remaining activity	83%
Cc1noc([C@H]2C[C@@H](c3ccc(C(F)(F)F)cc3)CN(C(=O)N3CCS(=O)(=O)C3)C2)n1	cell-free assay, competition with immobilised ligand	1 µM	remaining binding	100%
COc1cc(Nc2cnc(C#N)c(O[C@H](C)CN(C)C)n2)ncc1-c1cnn(C)c1	enzyme activity, inhibitor, radiometric	1 µM	remaining activity	93%
O=C(O)[C@H]1[C@H](Cn2nnc3ccccc3c2=O)CC[C@@H]1C(=O)c1ccc(OCCC2CCOCC2)cc1	cell-free assay, competition with immobilised ligand	1 µM	remaining binding	98%
CC(C)(C)c1nc(-c2cccc(NS(=O)(=O)c3c(F)cccc3F)c2F)c(-c2ccnc(N)n2)s1	enzyme activity, inhibitor, radiometric	1 µM	remaining activity	78%
Cc1ccc(C(=O)NCc2ccsc2)cc1C#Cc1cn(C(C)C)c2ncnc(N)c12	enzyme activity, inhibitor	1 µM	activity vs control	105%
CN(C)C(=O)Cn1cc(-c2nc(C3(c4ccc(-c5cnc(N)nc5)cc4)CC3)no2)cn1	cell-free assay, competition with immobilised ligand	1 µM	remaining binding	88%
Oc1cccc(-c2nc(N3CCOCC3)c3oc4ncccc4c3n2)c1	enzyme activity, inhibitor	10 µM	remaining activity	112%
CN(C)c1nccc(-c2cnc3ncccn23)n1	binding	1 µM	remaining binding	78%
COc1cc2ncnc(Nc3ccc(Oc4ccccc4)c(C)c3C)c2cc1OC	enzyme activity, inhibitor	1 µM	inhibition	3%
CS(=O)(=O)CCNCc1ccc(-c2ccc3ncnc(Nc4ccc(OCc5cccc(F)c5)c(Cl)c4)c3c2)o1	cell-free assay	0.5 µM	remaining signal	98.5%
Nc1nc(NC2CCCCC2)sc1C(=O)c1ccccc1	enzyme activity, inhibitor	10 µM	remaining activity	103%
O=C(Nc1cnn(-c2csc(C(=O)NC3COC3)c2)c1)Nc1c(F)cccc1Cl	enzyme activity, inhibitor	5 µM	remaining activity	92.9%
CCCOc1ccc(OC)c(F)c1C(=O)c1ccc(C(=O)N[C@@H]2CNC[C@H]2NC(=O)c2ccc3[nH]ncc3c2)cc1	enzyme activity, inhibitor	10 µM	remaining activity	85%
CN1CCN(c2cnc3c(C4CCN(C(=O)c5ccc(OC(F)(F)F)cc5N)CC4)ncnc3c2)CC1	cell-free assay, competition with immobilised ligand	1 µM	remaining binding	100%
FC(F)(F)Oc1cccc(-c2cnc3ccc(-c4ccncc4)nn23)c1	enzyme activity, inhibitor, radiometric	1 µM	activity vs control	72%
CC/C(=N\NC(=O)NCc1cccc(O)c1)c1ccc(O)c(C)c1O	enzyme activity, inhibitor	0.1 µM	inhibition	-3.9%
CC(C)(C)C(=O)c1sc(NC2CCCCC2)nc1N	enzyme activity, inhibitor	10 µM	remaining activity	110%
CCN(CC)CCNC(=O)c1c(C)[nH]c(/C=C2\C(=O)Nc3ccc(F)cc32)c1C	enzyme activity, inhibitor	0.3 µM	inhibition	-4%
N#CCCc1ccc2c(c1)-c1[nH]c3ccc([N+](=O)[O-])cc3c1CC(=O)N2	cell-free assay	0.5 µM	remaining signal	60.3%
Nc1c(C(=O)NCc2ccc(C(=O)NCCCC3CCCCC3)cc2)cnn1-c1ccccc1	cell-free assay, competition with immobilised ligand	0.1 µM	remaining binding	100%
CNC(=O)c1cc(Oc2ccc(NC(=O)Nc3ccc(Cl)c(C(F)(F)F)c3)cc2)ccn1	enzyme activity, inhibitor	0.3 µM	inhibition	-18%
Cc1ccc(Nc2nccc(N(C)c3ccc4c(C)n(C)nc4c3)n2)cc1S(N)(=O)=O	cell-free assay, inhibitor	0.5 µM	remaining signal	95.4%
Cc1nccc(COC(=O)N2C[C@@H]3[C@@H](CNC(=O)c4ccc5[nH]nnc5c4)[C@@H]3C2)n1	cell-free assay, competition with immobilised ligand	1 µM	remaining binding	92%
FC(F)c1nc2ccccc2n1-c1nc(N2CCOCC2)nc(N2CCOCC2)n1	enzyme activity, inhibitor	10 µM	remaining activity	84%
CCC(=O)N[C@@H]1CC[C@H](C(=O)N(C)c2ccc(-c3nc4ccccc4o3)cc2)C1	cell-free assay, competition with immobilised ligand	1 µM	remaining binding	100%
CCN(CC)c1ccc(C2=NNC(=O)CC2C)cc1[N+](=O)[O-] (centres unmarked)	enzyme activity, inhibitor	10 µM	remaining activity	5%
Cc1sc(C(=O)NC2COC2)cc1-n1cc(NC(=O)Nc2c(F)cccc2Cl)cn1	enzyme activity, inhibitor	10 µM	remaining activity	103%
FC(F)(F)c1ccc2c(c1)nc(-c1cccnc1)n2C1CC1	cell-free assay, competition with immobilised ligand	1 µM	remaining binding	100%
